Measured values as given in ChEMBL document CHEMBL1275561, “In vitro activities of doripenem, a new broad-spectrum carbapenem, against recently collected clinical anaerobic isolates, with emphasis on the Bacteroides fragilis group” (2008).
Values joined by “and” are separate entries in the source; they are usually repeats but may differ in a detail not shown here. Identical values can stand only once.

Experiments:
Format in all cases: functional
Bacteroides caccae = assay: Antimicrobial activity against Bacteroides caccae assessed as resistant isolates by agar dilution method
In short: (§1)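 CLSI agar dilution on enriched brucella agar (5% lysed defibrinated sheep blood, 1 μg/ml vitamin K1), plates made on test day. Log-phase inocula adjusted to 0.5 McFarland; about 10^5 CFU/spot by Steers replicator. Incubated anaerobically at 37°C for 48 h. MIC was the lowest concentration giving a marked change in growth versus the drug-free control plate. Resistance rates used CLSI anaerobe breakpoints. Controls were B. fragilis ATCC 25285 and B. thetaiotaomicron ATCC 29741.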

[1] = tested on: Parabacteroides distasonis; assay: Antimicrobial activity against Bacteroides distasonis assessed as resistant isolates by agar dilution method; in short: as §1
Bacteroides fragilis = assay: Antimicrobial activity against Bacteroides fragilis assessed as resistant isolates by agar dilution method; in short: as §1
Bacteroides ovatus = assay: Antimicrobial activity against Bacteroides ovatus assessed as resistant isolates by agar dilution method; in short: as §1
[2] = tested on: Bacteroides thetaiotaomicron; assay: Antimicrobial activity against Bacteroides thetaiotaomicron assessed as resistant isolates by agar dilution method; in short: as §1
Bacteroides uniformis = assay: Antimicrobial activity against Bacteroides uniformis assessed as resistant isolates by agar dilution method; in short: as §1
Phocaeicola vulgatus = assay: Antimicrobial activity against Bacteroides vulgatus assessed as resistant isolates by agar dilution method; in short: as §1
Bacteroides eggerthii = assay: Antimicrobial activity against Bacteroides eggerthii assessed as resistant isolates by agar dilution method; in short: as §1
Parabacteroides merdae = assay: Antimicrobial activity against Bacteroides merdae assessed as resistant isolates by agar dilution method; in short: as §1
Bacteroides nordii = assay: Antimicrobial activity against Bacteroides nordii assessed as resistant isolates by agar dilution method; in short: as §1
Clostridioides difficile = assay: Antimicrobial activity against Clostridium difficile by agar dilution method in presence of beta-lactamase inhibitor Sulbactam
In short: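 MICs by CLSI agar dilution on enriched brucella agar (5% lysed defibrinated sheep blood, 1 μg/ml vitamin K1). Log-phase inoculum at 0.5 McFarland, about 10^5 CFU/spot by replicator. Plates held anaerobically at 37°C for 48 h. Endpoint was the lowest concentration giving a marked change in growth against the control plate. Eubacterium lentum ATCC 43055 was the control.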

[Clostridium] innocuum = Antimicrobial activity against Clostridium innocuum assessed as resistant isolates by agar dilution method; settings: pooled result: one value given for 4 cell lines, strains, targets or settings
Finegoldia magna [3] = assay: Antimicrobial activity against Finegoldia magna by agar dilution method in presence of beta-lactamase inhibitor Sulbactam
In short: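 Gram-positive anaerobes were tested by CLSI agar dilution on brucella agar enriched with 5% lysed defibrinated sheep blood and 1 μg/ml vitamin K1. Inoculum was log-phase growth at 0.5 McFarland, about 10^5 CFU/spot by replicator. Incubation was anaerobic, 37°C, 48 h. MIC was the lowest concentration with a marked growth change versus the drug-free plate. Eubacterium lentum ATCC 43055 was the control, and tests were repeated if it fell outside the CLSI range.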

Finegoldia magna [4] = assay: Antimicrobial activity against Finegoldia magna assessed as resistant isolates by agar dilution method
In short: (§2)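 Agar dilution following CLSI on brucella agar with 5% lysed defibrinated sheep blood and 1 μg/ml vitamin K1, plates made on test day. Log-phase cells at 0.5 McFarland, about 10^5 CFU/spot by Steers replicator, 48 h anaerobic at 37°C. MIC read as the lowest concentration causing a marked growth change versus control. Resistance counted by CLSI anaerobe breakpoints. Eubacterium lentum ATCC 43055 served as control.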

[5] = tested on: Peptoniphilus asaccharolyticus; assay: Antimicrobial activity against Peptoniphilus asaccharolyticus assessed as resistant isolates by agar dilution method; settings: pooled result: one value given for 4 cell lines, strains, targets or settings; in short: as §2
Cutibacterium acnes [6] = assay: Antimicrobial activity against Propionibacterium acnes by agar dilution method in presence of beta-lactamase inhibitor Sulbactam
In short: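 Log-phase isolates were adjusted to 0.5 McFarland, and about 10^5 CFU/spot was delivered by Steers replicator. Plates were incubated anaerobically at 37°C for 48 h. MIC was the lowest concentration giving a marked growth change versus the control plate. Eubacterium lentum ATCC 43055 was the QC strain, with repeats when out of range.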

Cutibacterium acnes [7] = assay: Antimicrobial activity against Propionibacterium acnes assessed as resistant isolates by agar dilution method; in short: as §2
Propionibacterium = assay: Antimicrobial activity against Propionibacterium sp. assessed as resistant isolates by agar dilution method; in short: as §2

CC1(C)S[C@@H]2[C@H](NC(=O)[C@H](N)c3ccccc3)C(=O)N2[C@H]1C(=O)O [AMPICILLIN]
Activity (Bacteroides caccae): 0%
Activity [1]: 6.7%
Activity (Bacteroides fragilis): 4.5%
Activity (Bacteroides ovatus): 11.4%
Activity [2]: 3.8%
Activity (Bacteroides uniformis): 0%
Activity (Phocaeicola vulgatus): 0%
Activity (Bacteroides eggerthii): 0%
Activity (Parabacteroides merdae): 0%
Activity (Bacteroides nordii): 0%
MIC (Clostridioides difficile): 4 µg/mL
Activity ([Clostridium] innocuum): 5.6%
MIC (Finegoldia magna [3]): 2 µg/mL
MIC (Finegoldia magna [3]; Finegoldia magna, read-out: MIC): 2 µg/mL
Activity (Finegoldia magna [4]): 0%
Activity [5]: 0%
MIC (Cutibacterium acnes [6]): 0.25 µg/mL and 0.5 µg/mL
MIC (Cutibacterium acnes [6]; Cutibacterium acnes, read-out: MIC): 0.25 µg/mL
Activity (Cutibacterium acnes [7]): 0%
Activity (Propionibacterium): 0%
